From ChEMBL document CHEMBL3853323, “Small Antimicrobial Agents Based on Acylated Reduced Amide Scaffold” (J Med Chem, 2016)
In brackets after ≈: the same amount, converted by molar mass. Activity calls are given as the source filed them. No cut-off for these calls is given here.

Legend:
Escherichia coli [1] = assay: Antibacterial activity against Escherichia coli ATCC 25922 after 16 to 20 hrs by two fold serial dilution method; assay type: functional
Procedure, shortened: (§1)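 MIC as lowest concentration giving complete inhibition of growth after 20 h; at least three independent experiments, each in duplicate.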

Pseudomonas aeruginosa = assay: Antibacterial activity against Pseudomonas aeruginosa ATCC 27853 after 16 to 20 hrs by two fold serial dilution method; assay type: functional; procedure, shortened: as §1
Klebsiella pneumoniae = assay: Antibacterial activity against Klebsiella pneumoniae ATCC 13383 after 16 to 20 hrs by two fold serial dilution method; assay type: functional; procedure, shortened: as §1
Staphylococcus aureus [2] = assay: Antibacterial activity against methicillin-resistant Staphylococcus aureus ATCC 33591 after 16 to 20 hrs by two fold serial dilution method; assay type: functional
Procedure, shortened: (§2)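 Broth MIC: the lowest concentration giving complete growth inhibition after 20 h. Run at least three times, in duplicate each time.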

[3] = test system: Staphylococcus epidermidis; assay: Antibacterial activity against methicillin-resistant Staphylococcus epidermidis RP62A after 16 to 20 hrs by two fold serial dilution method; assay type: functional; procedure, shortened: as §2
Enterococcus faecalis = assay: Antibacterial activity against vancomycin resistant Enterococcus faecalis ATCC 700802 after 16 to 20 hrs by two fold serial dilution method; assay type: functional; procedure, shortened: as §2
[4] = Hemolytic activity in human RBC after 1 hr; assay type: ADME, cell-based, Erythrocyte; conditions: human red blood cells
Procedure, shortened: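 Fresh K2EDTA human RBCs, PBS-washed, as 5% v/v suspension mixed 1:1 with compound dilutions, 37 °C for 1 h. Supernatant after centrifugation diluted in PBS, A540 read. % hemolysis relative to 2% Triton X-100 (positive) and PBS (negative). At least three runs, each in duplicate.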

[5] = Cytotoxicity against human HK2 cells assessed as cell viability after 24 hrs by MTT assay; assay type: toxicity, cell-based, HK-2
Procedure, shortened: (§3)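 Cells seeded at 5×10^4 per well and left 12 h, then exposed 24 h to compound at 100, 50, 25, 12.5 or 6.25 μg/mL diluted in medium. Medium replaced, MTT added for 4 h, solubilized 12 h at 37 °C, A550 read; viability % = (A − Ablank)/(Acontrol − Ablank) × 100. Run at least three times.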

[6] = Cytotoxicity against human K562 cells assessed as cell viability after 24 hrs by MTT assay; assay type: toxicity, cell-based; procedure, shortened: as §3
[7] = Selectivity ratio of IC50 for human HK2 cells to MIC for methicillin-resistant Staphylococcus aureus ATCC 33591; assay type: ADME, cell-based
[8] = Selectivity ratio of IC50 for human K562 cells to MIC for methicillin-resistant Staphylococcus aureus ATCC 33591; assay type: ADME, cell-based
Staphylococcus aureus [9] = assay: Bactericidal activity against methicillin-resistant Staphylococcus aureus ATCC 33591 assessed as disruption of bacterial membrane at 25 ug/ml after 2 hrs by DAPI staining based fluorescence microscopy; assay type: functional
Procedure, shortened: (§4)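 Mid-log MRSA was exposed to compound at 37 °C for 2 h, pelleted and washed three times in PBS. Cells were stained sequentially with PI (5 µg/mL) and DAPI (10 µg/mL), 15 min each on ice in the dark. Imaged with a 100× oil objective; DAPI channel 460 nm, PI channel 620 nm.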

Staphylococcus aureus [10] = assay: Bactericidal activity against methicillin-resistant Staphylococcus aureus ATCC 33591 assessed as disruption of bacterial membrane at 25 ug/ml after 2 hrs by propidium iodide staining based fluorescence microscopy; assay type: functional; procedure, shortened: as §4
Staphylococcus aureus [11] = assay: Bactericidal activity against methicillin-resistant Staphylococcus aureus ATCC 33591 for 10 mins to 2 hrs by time kill assay; assay type: functional
Procedure, shortened: (§5)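 MRSA grown to mid-log in TSB was diluted to 10^6 CFU/mL. […] Samples were diluted 10^2–10^4-fold and plated on TSB agar. CFU were counted after overnight incubation at 37 °C and plotted against time.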

Staphylococcus aureus [12] = assay: Bactericidal activity against methicillin-resistant Staphylococcus aureus ATCC 33591 at 25 to 50 ug/ml for 10 mins to 2 hrs by time kill assay; assay type: functional; procedure, shortened: as §5
Staphylococcus aureus [13] = assay: Antibacterial activity against methicillin-resistant Staphylococcus aureus ATCC 33591 at 0.5 times MIC after 14 passages; assay type: functional
Procedure, shortened: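 Resistance passaging: the starting MIC was measured as in the MIC assay. Bacteria from the 1/2 MIC well seeded the next day's assay. Repeated daily for 14 passages.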

Escherichia coli [14] = assay: Inhibition of biofilm formation in Escherichia coli ATCC 25922 at 0.6 ug/ml incubated overnight by crystal violet staining based assay; assay type: functional
Procedure, shortened: (§6)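 Overnight culture diluted 1:100 into 10% MHII broth, incubated with compound overnight at 37 °C. Growth read at OD600, then biomass stained with crystal violet; CV OD divided by growth OD and normalized to untreated control. Triplicate, mean ± STDEV.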

Acinetobacter baumannii [15] = assay: Inhibition of biofilm formation in Acinetobacter baumannii at 0.6 ug/ml incubated overnight by crystal violet staining based assay; assay type: functional; procedure, shortened: as §6
Escherichia coli [16] = assay: Inhibition of biofilm formation in Escherichia coli ATCC 25922 at 2 ug/ml incubated overnight by crystal violet staining based assay; assay type: functional; procedure, shortened: as §6
Acinetobacter baumannii [17] = assay: Inhibition of biofilm formation in Acinetobacter baumannii at 2 ug/ml incubated overnight by crystal violet staining based assay; assay type: functional; procedure, shortened: as §6
Staphylococcus aureus [18] = assay: Antibacterial activity against methicillin-resistant Staphylococcus aureus induced ventilator-associated pneumonia bearing Wistar rat model assessed as reduction in lung infiltrated proinflammatory cells at 10 mg/kg, iv measured after 1 to 3 days by hematoxylin and eosin staining based light microscopy; assay type: functional, organism-based
Procedure, shortened: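 Male Wistar rats (6‒8 weeks, ~200 g) were fasted at least 12 h and given urethane 1 g/kg i.p. Pneumonia was induced by slow intratracheal injection of 100 μL PBS with 2×10^5 CFU/mL MRSA under mechanical ventilation. Compound was given at 10 mg/kg i.v. via tail vein. H&E-stained lung sections were scored for neutrophil infiltration and alveolar integrity over time, five random sections each.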

Rattus norvegicus = assay: Antiinflammatory activity in methicillin-resistant Staphylococcus aureus induced ventilator-associated pneumonia bearing Wistar rat model assessed as reduction in TNF-alpha levels in bronchoalveolar lavage fluid at 10 mg/kg, iv measured after 1 to 3 days by ELISA; assay type: functional, organism-based
Procedure, shortened: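 Same MRSA pneumonia rat model with 10 mg/kg i.v. tail-vein dosing. Rats were sacrificed and exsanguinated. Lungs were lavaged through a tracheal needle with 1 mL sterile PBS for six cycles. Specimens were homogenized and TNF-α was measured by ELISA.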

In the case of `NCCCC[C@H](N)C(=O)N[C@@H](Cc1ccccc1)CN(CC(=O)NCC12CC3CC(CC(C3)C1)C2)C(=O)CC12CC3CC(CC(C3)C1)C2`, the MIC (Escherichia coli [1]) is reported as 3.12 µg/mL (≈ 4.73 µM), the MIC (Pseudomonas aeruginosa) is reported as 6.25 µg/mL (≈ 9.47 µM) and the MIC (Klebsiella pneumoniae) is reported as 6.25 µg/mL (≈ 9.47 µM). The MIC (Staphylococcus aureus [2]) was 1.56 µg/mL (≈ 2.36 µM), the MIC [3] was 3.12 µg/mL (≈ 4.73 µM) and the MIC (Enterococcus faecalis) was 6.25 µg/mL (≈ 9.47 µM). It also gave an HC50 at 1 h [4] of 85 µg/mL, an IC50 at 24 h [5] of 86.3 µg/mL (≈ 131 µM) and an IC50 at 24 h [6] of 83.2 µg/mL (≈ 126 µM). For the same molecule, the selectivity ratio [7] was > 50, the selectivity ratio [8] was > 50 and the Activity (Staphylococcus aureus [9]) was “Active”. For the same molecule, the Activity (Staphylococcus aureus [10]) was “Active”, the Activity (Staphylococcus aureus [11]) was “Dose-dependent effect” and the Activity (Staphylococcus aureus [12]) was “Active”. For the same molecule, the Activity (Staphylococcus aureus [13]) was “Active”, the inhibition at 0.6 µg/mL (Escherichia coli [14]) was > 50% and the inhibition at 0.6 µg/mL (Acinetobacter baumannii [15]) was > 50%. The inhibition (Escherichia coli [16]) was “Active”, the inhibition (Acinetobacter baumannii [17]) was “Active” and the Activity (Staphylococcus aureus [18]) was “Active”. The Activity (Rattus norvegicus) was “Active”.
